From ChEMBL document CHEMBL1629432, “The identification of novel orally active mGluR5 antagonist GSK2210875” (Bioorg Med Chem Lett, 2010) come the findings set out here.

In brackets after ≈: the same amount, converted by molar mass.

A short description of data set [1]: Lipophilicity, log D of the compound at pH 7.4. Type of data set: physicochemical. Conditions: buffer.
Data set [2] is described as follows: Fraction unbound in rat brain. It is filed as ADME, tissue-based.
For data set [3], the target named is T1, Metabotropic glutamate receptor 5 (Homo sapiens, UniProt P41594). Briefly: Antagonist activity at human mGluR5 expressed in CHO cells assessed as glutamate induced calcium mobilization.
T1 sequence (P41594 whole entry): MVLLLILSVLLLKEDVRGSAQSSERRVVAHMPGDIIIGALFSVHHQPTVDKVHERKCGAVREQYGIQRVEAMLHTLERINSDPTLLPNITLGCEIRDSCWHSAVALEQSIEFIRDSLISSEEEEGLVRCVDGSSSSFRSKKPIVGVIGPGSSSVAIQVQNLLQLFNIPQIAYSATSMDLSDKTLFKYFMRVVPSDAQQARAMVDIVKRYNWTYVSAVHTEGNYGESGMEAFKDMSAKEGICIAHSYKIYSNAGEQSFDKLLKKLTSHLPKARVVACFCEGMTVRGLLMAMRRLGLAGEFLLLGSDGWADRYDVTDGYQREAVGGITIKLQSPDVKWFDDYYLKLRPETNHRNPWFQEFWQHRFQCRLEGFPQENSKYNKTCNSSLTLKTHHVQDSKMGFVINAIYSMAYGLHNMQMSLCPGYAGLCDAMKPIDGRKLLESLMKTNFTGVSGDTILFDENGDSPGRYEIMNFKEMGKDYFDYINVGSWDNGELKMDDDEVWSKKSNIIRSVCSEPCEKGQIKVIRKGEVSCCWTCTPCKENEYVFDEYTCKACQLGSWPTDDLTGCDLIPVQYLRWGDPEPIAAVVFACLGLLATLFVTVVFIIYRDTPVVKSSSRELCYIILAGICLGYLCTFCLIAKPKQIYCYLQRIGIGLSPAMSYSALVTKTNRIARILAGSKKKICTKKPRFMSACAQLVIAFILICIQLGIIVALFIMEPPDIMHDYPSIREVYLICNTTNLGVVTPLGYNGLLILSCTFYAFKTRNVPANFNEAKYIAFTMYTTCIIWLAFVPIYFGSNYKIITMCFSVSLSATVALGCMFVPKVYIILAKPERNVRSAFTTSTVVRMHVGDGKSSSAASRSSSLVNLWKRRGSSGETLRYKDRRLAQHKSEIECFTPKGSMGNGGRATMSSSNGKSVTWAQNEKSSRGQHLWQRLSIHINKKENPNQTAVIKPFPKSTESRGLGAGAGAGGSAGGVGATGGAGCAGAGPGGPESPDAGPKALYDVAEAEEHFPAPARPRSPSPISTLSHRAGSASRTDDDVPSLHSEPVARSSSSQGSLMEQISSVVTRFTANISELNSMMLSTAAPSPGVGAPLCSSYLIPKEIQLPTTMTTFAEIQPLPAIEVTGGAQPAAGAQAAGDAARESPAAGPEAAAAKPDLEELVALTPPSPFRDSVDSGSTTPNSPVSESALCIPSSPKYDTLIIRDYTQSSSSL
The target of data set [4] is T1, Metabotropic glutamate receptor 5. Briefly: Antagonist activity at human mGluR5 expressed in CHO cells assessed as […] calcium mobilization. Type of data set: functional, cell-based. An outline of the steps: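 CHO cells stably expressing apo-aequorin, with human mGluR5 expression induced by doxycycline. Calcium mobilisation read by aequorin luminescence. Eleven-point concentration-response curves run in the presence of an EC80 of glutamate. pIC50 is the average of at least two curves.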

The target in data set [5] is Metabotropic glutamate receptor 5 (Mus musculus, UniProt Q3UVX5). In words: Antagonist activity at mGluR5 in mouse astrocytes assessed as inhibition of L-quisqualate induced calcium release by FLIPR assay. It is filed as functional, cell-based. In a few lines: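 Primary cortical astrocytes from CD1 mouse pups aged 1–3 days. Cultures re-plated after 5 days to remove neurons and grown at 37 °C to confluence (10–14 d), then plated for 2 days. Cells pre-incubated with antagonist concentration-response curves and challenged with the day's EC80 of L-quisqualate. Intracellular calcium monitored on FLIPR to give fpKi.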
Chain of Metabotropic glutamate receptor 5 (Mus musculus, UniProt Q3UVX5) (Q3UVX5 whole entry): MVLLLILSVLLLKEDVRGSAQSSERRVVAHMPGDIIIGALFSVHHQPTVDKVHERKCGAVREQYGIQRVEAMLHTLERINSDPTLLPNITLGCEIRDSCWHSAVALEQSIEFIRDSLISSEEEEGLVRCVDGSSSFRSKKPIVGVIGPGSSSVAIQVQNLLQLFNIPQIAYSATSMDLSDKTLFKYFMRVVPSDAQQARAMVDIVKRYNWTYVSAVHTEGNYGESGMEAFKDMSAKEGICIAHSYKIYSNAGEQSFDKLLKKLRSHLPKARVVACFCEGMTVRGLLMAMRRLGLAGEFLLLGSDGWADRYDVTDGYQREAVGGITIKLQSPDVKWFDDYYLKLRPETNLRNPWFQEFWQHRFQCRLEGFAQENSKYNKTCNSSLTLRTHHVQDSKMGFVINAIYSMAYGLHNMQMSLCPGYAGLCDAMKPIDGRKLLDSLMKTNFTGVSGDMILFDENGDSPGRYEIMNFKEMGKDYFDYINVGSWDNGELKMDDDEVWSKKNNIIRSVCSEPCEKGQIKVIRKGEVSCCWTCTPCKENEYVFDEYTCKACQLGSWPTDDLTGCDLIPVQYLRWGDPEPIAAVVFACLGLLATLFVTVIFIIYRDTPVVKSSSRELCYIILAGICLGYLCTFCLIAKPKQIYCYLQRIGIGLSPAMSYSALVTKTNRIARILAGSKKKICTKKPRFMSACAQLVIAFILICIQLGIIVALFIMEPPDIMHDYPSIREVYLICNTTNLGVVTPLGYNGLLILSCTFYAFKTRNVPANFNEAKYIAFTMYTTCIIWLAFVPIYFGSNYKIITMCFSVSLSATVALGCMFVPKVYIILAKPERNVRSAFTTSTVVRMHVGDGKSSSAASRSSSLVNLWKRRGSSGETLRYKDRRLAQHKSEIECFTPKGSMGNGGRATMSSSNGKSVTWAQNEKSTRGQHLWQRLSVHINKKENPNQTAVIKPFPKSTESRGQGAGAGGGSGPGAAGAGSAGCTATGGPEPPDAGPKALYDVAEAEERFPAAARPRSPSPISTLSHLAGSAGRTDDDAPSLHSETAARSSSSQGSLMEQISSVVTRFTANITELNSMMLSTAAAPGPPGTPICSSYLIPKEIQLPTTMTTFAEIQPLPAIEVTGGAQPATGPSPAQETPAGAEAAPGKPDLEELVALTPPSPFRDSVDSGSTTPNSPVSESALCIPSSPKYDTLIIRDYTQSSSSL

The nature of data set [6]: Solubility of the compound. Type of data set: physicochemical.
A short description of data set [7]: Clearance in rat at 1.0 mg/kg, po and 0.5 mg/kg, iv. It is filed as ADME, organism-based. Conditions: in vivo. An outline of the steps:
(§1)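 Rat pharmacokinetics after a 1.0 mg/kg oral dose and a 0.5 mg/kg intravenous dose. Blood clearance, oral blood Cmax, brain:blood AUC ratio and oral bioavailability determined.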

The nature of data set [8]: Cmax in rat at 1.0 mg/kg, po. It is filed as ADME, organism-based. On the set-up: dose 1 mg/kg, route oral. Conditions: in vivo. An outline of the steps: as §1
A short description of data set [9]: Ratio of AUC in rat brain to plasma at 1.0 mg/kg, po and 0.5 mg/kg, iv. Type of data set: ADME, organism-based. The following applies: read-out: Ratio AUC. An outline of the steps: as §1
The nature of data set [10]: Oral bioavailability in rat at 1.0 mg/kg. The following applies: in vivo. Type of data set: ADME, organism-based. An outline of the steps: as §1
A short description of data set [11]: Cmax in rat brain at 1.0 mg/kg, po. It is filed as ADME, organism-based. On the set-up: dose 1 mg/kg, route oral.
The test system of the next data set is Brain. In words: fCmax in rat brain at 1.0 mg/kg, po. It is filed as ADME, organism-based. On the set-up: dose 1 mg/kg, route oral. The following applies: in vivo.
The target of data set [12] is Metabotropic glutamate receptor 1 (Homo sapiens) (UniProt Q13255). Briefly: Antagonist activity at mGluR1.
Chain of Metabotropic glutamate receptor 1 (Homo sapiens) (Q13255 whole entry, looked up): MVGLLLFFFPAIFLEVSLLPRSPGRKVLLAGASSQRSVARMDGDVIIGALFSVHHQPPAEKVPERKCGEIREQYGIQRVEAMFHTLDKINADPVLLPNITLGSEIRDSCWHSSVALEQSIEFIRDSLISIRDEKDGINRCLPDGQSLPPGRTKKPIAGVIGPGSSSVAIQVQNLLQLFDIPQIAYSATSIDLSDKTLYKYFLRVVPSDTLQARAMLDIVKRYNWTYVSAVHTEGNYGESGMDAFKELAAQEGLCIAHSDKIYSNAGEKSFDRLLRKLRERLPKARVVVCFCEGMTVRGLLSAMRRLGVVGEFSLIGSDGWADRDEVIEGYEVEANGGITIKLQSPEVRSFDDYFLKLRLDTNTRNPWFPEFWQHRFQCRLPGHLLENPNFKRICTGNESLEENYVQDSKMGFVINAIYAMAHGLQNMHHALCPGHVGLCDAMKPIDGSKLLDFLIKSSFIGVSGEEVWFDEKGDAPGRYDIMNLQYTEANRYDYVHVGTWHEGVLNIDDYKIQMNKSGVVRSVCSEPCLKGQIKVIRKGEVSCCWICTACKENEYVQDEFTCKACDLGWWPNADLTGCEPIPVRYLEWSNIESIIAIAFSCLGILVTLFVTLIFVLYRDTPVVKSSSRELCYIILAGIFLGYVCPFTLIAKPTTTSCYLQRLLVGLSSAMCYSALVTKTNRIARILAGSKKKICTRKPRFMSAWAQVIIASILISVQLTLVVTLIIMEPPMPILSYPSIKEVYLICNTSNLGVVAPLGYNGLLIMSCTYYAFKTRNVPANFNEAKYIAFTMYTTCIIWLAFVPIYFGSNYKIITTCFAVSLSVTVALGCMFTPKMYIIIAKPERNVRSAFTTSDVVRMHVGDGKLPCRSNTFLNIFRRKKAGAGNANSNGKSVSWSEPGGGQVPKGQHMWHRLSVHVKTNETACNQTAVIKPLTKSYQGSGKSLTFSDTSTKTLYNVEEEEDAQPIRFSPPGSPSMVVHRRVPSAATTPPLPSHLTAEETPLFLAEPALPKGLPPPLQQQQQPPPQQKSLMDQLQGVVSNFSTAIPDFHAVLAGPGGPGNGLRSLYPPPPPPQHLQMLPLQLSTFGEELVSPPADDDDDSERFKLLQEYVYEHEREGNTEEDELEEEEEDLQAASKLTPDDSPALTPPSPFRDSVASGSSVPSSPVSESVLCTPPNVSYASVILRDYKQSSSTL

In the case of `Cc1c(C(C)OC(=O)Nc2cccnc2)sc2ncnn12` (stereo not given), the log distribution coefficient (logD) in data set [1] is 1. In data set [2], the fraction unbound stood at 0.28. The concentration for half-maximal inhibition (IC50) in data set [3] is 316 nM.

Consider `Cc1c(C(C)OC(=O)Nc2ccccc2)sc2nc(Cl)nn12` (stereo not given), for which the half-inhibitory concentration (IC50) in data set [4] was 10 nM.

`Cc1c([C@@H](C)OC(=O)Nc2ccccc2)sc2ncnn12`: the IC50 in data set [5] was 31.6 nM; in data set [12], 31600 nM; in data set [3], 39.8 nM. This molecule also had a solubility in [6] of 166 µg/mL (≈ 549 µM). The same molecule returned a clearance in data set [7] of 48 mL/min/kg. For the same molecule, the Cmax in data set [8] was found to be 63 ng/mL; in data set [11] it was 250 nM. Moreover, the Kp in data set [9] amounted to 2. The molecule further yielded a bioavailability in [10] of 28%. The molecule also registered a fCmax in the data set with Brain of 30 nM.

Consider `Cc1c(C(C)OC(=O)Nc2cccc(F)c2)sc2ncnn12` (stereo not given), for which, in data set [4], the IC50 is 50.1 nM. The logD in [1] was 2.6. Further, the fraction unbound in data set [2] was found to be 0.017.

In the case of `Cc1c(C(C)OC(=O)Nc2ccc(Cl)cc2)sc2ncnn12` (stereo not given), the IC50 in data set [4] was 2510 nM.

Turning to `Cc1c(C(C)OC(=O)Nc2ccccc2)sc2nccn12` (stereo not given), in [1], the logD stood at 2.4. The molecule further registered a fraction unbound in data set [2] of 0.003. Also, in data set [3], the IC50 was 12.6 nM.

As for `Cc1c(C(C)OC(=O)Nc2cccc(F)c2)sc2nncn12` (stereo not given), the logD in data set [1] is 2. In data set [2], the fraction unbound amounted to 0.068. In addition, in data set [3], the IC50 is 63.1 nM.

As for `Cc1c(COC(=O)Nc2ccccc2)sc2ncnn12`, the IC50 in data set [3] was greater than 31600 nM.

With `CC(OC(=O)Nc1ccccc1)c1cn2ncnc2s1` (stereo not given), in data set [3], the IC50 is 10000 nM.

As for `Cc1c(C(C)OC(=O)Nc2ccccc2)sc2ncnn12` (stereo not given), the IC50 in data set [3] is greater than 31600 nM.

On to `O=C(Nc1ccccc1)OCc1cn2ncnc2s1`, for which the IC50 in data set [3] was greater than 31600 nM.

Consider `Cc1c(C(C)OC(=O)Nc2ccccc2)sc2nc(-c3cccs3)nn12` (stereo not given), for which the IC50 in [4] is 7.94 nM. Besides, in data set [1], the logD is 3.7. In [2], this molecule gave a fraction unbound of less than 0.001.

As to `Cc1c(C(C)OC(=O)Nc2ccccc2Cl)sc2ncnn12` (stereo not given), the IC50 in data set [4] is 501 nM.

As for `Cc1c(C(C)OC(=O)NC2CCCCC2)sc2ncnn12` (stereo not given), the IC50 in [4] is 3160 nM.

As to `Cc1c([C@H](C)OC(=O)Nc2ccccc2)sc2ncnn12`, the IC50 in [3] is greater than 10000 nM.

Take `Cc1c(C(C)OC(=O)Nc2cccc(Cl)c2)sc2ncnn12` (stereo not given): in [4], the IC50 was 39.8 nM. This molecule also displayed a logD in data set [1] of 2.9. The molecule also had a fraction unbound in data set [2] of 0.009.

In the case of `Cc1c(C(C)OC(=O)Nc2ccccc2)sc2nc(C3CC3)nn12` (stereo not given), the IC50 in [4] is 12.6 nM.

Consider `Cc1c(C(C)OC(=O)Nc2ccccc2)sc2nc(C(F)(F)F)nn12` (stereo not given), for which the IC50 in [4] was 39.8 nM.

Consider `Cc1c(C(C)OC(=O)Nc2ccccc2)sc2nncn12` (stereo not given), for which the IC50 in data set [3] is 126 nM.

In the case of `Cc1c(C(C)OC(=O)Nc2ccccc2)sc2nc(-c3ccc(F)cc3)nn12` (stereo not given), the IC50 in data set [4] was 10 nM.

For `Cc1c(C(C)OC(=O)N(C)c2ccccc2)sc2ncnn12` (stereo not given), in data set [3], the IC50 is greater than 31600 nM.

On to `Cc1c([C@@H](C)OC(=O)Nc2cccc(F)c2)sc2nncn12`, for which the IC50 is 31.6 nM in data set [5], greater than 50100 nM in data set [12] and 39.8 nM in data set [3]. In data set [6], the solubility stood at 31 µg/mL (≈ 96.8 µM). In data set [7], this molecule returned a clearance of 33 mL/min/kg. The same molecule gave a Cmax in [8] of 210 ng/mL. The Kp in data set [9] was determined as 0.2. For the same molecule, the bioavailability in [10] amounted to 100%.

The term logD denotes the decadic logarithm of the distribution of all forms, ionised or not, between an organic phase and buffer at a given pH. A high value points to higher lipophilicity. In general, fraction unbound refers to free concentration divided by total concentration. As usually defined, the IC50 is the concentration that inhibits the measured activity by half. One may read the solubility as the dissolved amount per volume that the medium holds. Low readings indicate a poorly soluble substance, high ones a readily soluble substance. What is called Cmax is the peak of the concentration-time curve. In general, bioavailability refers to the share of a dose that reaches the circulation, judged against a reference dose that is usually intravenous. The low end stands for poor availability, the high end for good availability.
